# Compound activity as filed in PubChem BioAssay.
# Sampled rows, rich in hits. Any-hit rate of the full collection: about 3.1%.
# KCNQ1 inh: inhibitors of human KCNQ1 potassium channel; P51787; CHO-K1 KCNQ1, FluxOR thallium flux fluorescence; hits give high values; B-score at 10 µM; 1.3% of 310,000 active; AID 2642;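 active = compounds whose thallium flux B-score, printed positive for inhibition, exceeds three library SD while starting fluorescence stays within three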;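 note: channel opened by potassium depolarization with thallium stimulus after 20 min compound exposure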
# KCNQ1 pot: potentiates or activates the human KCNQ1 potassium channel; B-score at 10 µM; 0.35% of 310,000 active; CHO-K1 KCNQ1, thallium flux FluxOR fluorescence; hits give high values; P51787;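 active = fluorescence ratio B-score, a plate-corrected score, at least three library SD, with initial intensity B-score within 5 SD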
#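 assay system = CHO-K1 cells stably expressing KCNQ1 | medium = assay buffer, equal DMSO in all wells | timing = 37 °C overnight plating, 90-min dark dye load, 20-min compound pretreatment | measured by = kinetic FluxOR thallium fluorescence, 10-s 1-Hz baseline, 110-s post-stimulus read | measure = fluorescence change relative to baseline, converted to B score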
# KCNK9 inh: human KCNK9 channel inhibition | B-score at 10 µM | 1.2% of 310,000 active | HEK293 KCNK9, FluxOR thallium flux fluorescence; hits give low values;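 active = ratio B-score over 3 SD below the library mean, with starting fluorescence within 5 SD of its mean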;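 note: negative B-score means less thallium flux so channel inhibition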
# hERG rescue: shields human hERG channel from block by proarrhythmic agents | Q12809 | CHO-hERG, FluxOR thallium flux, dofetilide IC70 present | activation (rescue from dofetilide block), less the hit threshold, % at 10 µM | 0.51% of 310,000 active;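 active = activation above the mean of controls blocked by dofetilide plus 5 SD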;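 note: thallium influx through hERG after potassium depolarization seen as dye fluorescence rise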
# KCNK3 block: human KCNK3 channel inhibition, primary screen; 0.84% of 340,000 active; CHO-KCNK3 thallium flux, FluxOR fluorescence; hits give low values; O14649; B-score at 10 µM;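 active = B-score under library mean minus 4 SD, starting fluorescence ratio at most library mean plus 5 SD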;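 note: more negative B-score means stronger inhibition of thallium flux through KCNK3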
# KCNK9 inh conf: human KCNK9 inhibitor confirmation; shares compounds with KCNK9 inh; HEK293 KCNK9 cells, FluxOR thallium flux fluorescence; inhibition, % at 10 µM; 43% of 4,900 active; AID 492992;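 active = thallium signal inhibited by more than 5 SD of the compound-free buffer control wells, on both duplicate plates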;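 note: 0% = assay buffer control wells without compound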
# Kir21 sel: tests whether KCNK9 modulators also affect mouse Kir2.1; shares compounds with KCNK9 inh; Kir2.1 cells, FluxOR thallium flux fluorescence; inhibition, % at 10 µM; 4% of 4,900 active;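 active = thallium signal drop more than 5 SD beyond the mean of the no-compound control wells, seen in both duplicate plates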;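 note: signal is fluorescence rise after thallium addition divided by baseline fluorescence; plate controls were assay buffer only for no effect and full block by chlorpromazine control for full effect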
# Target sequence (P35561 whole entry, looked up): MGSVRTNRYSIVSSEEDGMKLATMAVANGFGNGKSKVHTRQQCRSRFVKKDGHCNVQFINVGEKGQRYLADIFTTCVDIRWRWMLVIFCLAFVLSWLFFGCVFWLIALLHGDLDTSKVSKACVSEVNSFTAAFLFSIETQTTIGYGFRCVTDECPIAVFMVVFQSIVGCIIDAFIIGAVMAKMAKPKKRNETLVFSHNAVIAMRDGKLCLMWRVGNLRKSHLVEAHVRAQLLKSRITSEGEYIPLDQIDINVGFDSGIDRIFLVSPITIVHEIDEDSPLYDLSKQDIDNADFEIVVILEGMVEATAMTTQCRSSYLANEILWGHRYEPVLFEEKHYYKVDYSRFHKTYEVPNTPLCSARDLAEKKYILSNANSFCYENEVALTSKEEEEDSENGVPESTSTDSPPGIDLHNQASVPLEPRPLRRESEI
# KCNK9 uninduced: non-induced cell nonspecific activity of KCNK9 modulators; shares compounds with KCNK9 inh; non-induced KCNK9-HEK293, FluxOR thallium flux; inhibition, % at 10 µM; 40% of 4,900 active; AID 492997;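 active = thallium signal drop beyond 5 SD of the untreated control mean, on both duplicate plates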;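 note: plate controls were buffer only IC0 wells for no effect and SID17386958 at its maximal inhibitory level for full effect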
# KCNK3 confirm: human KCNK3 channel inhibition, confirmation assay | 99% of 2,400 active | shares compounds with KCNK3 block | ratio percent of control, % at 10 µM | AID 651638 | CHO-KCNK3 thallium flux, FluxOR fluorescence; 0% buffer, 100% carvedilol maximal block;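 active = ratio percent of control, averaged over triplicates, above buffer control mean plus 5 SD, cut at about 64% in these data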;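 note: ratio is the fluorescence rise from min to max over baseline after thallium stimulus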
# KCNK3 uninduced: activity in cells without induced KCNK3 expression. shares compounds with KCNK3 block. non-induced KCNK3 parental cells, FluxOR thallium flux; hits give low values. thallium flux ratio (lower = more inhibition) at 10 µM. 40% of 2,400 active;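 active = thallium flux ratio, averaged over three wells, more than 5 SD below the buffer control mean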;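 note: host cells are CHO cells without KCNK3 induction; ratio is peak minus trough fluorescence over baseline then normalized to buffer controls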
# Starred values were filed as active, the others as inactive; i = inactive; x = not tested or not shown.
SMILES,KCNQ1 inh,KCNQ1 pot,KCNK9 inh,hERG rescue,KCNK3 block,KCNK9 inh conf,Kir21 sel,KCNK9 uninduced,KCNK3 confirm,KCNK3 uninduced
CCn1cc(C2=NC(C(C)C)CO2)c2ccccc21 (centres undefined),i,i,i,-14,i,i,i,i,x,x
COc1cc(C(=O)NCCNC(=O)C2CCCNC2=O)cc(OC)c1OC (centres undefined),i,i,i,-6,i,x,x,x,x,x
O=c1ccc2ccc(OCCOc3cccc(Cl)c3)cc2o1,i,i,-9.5*,-16,i,32%*,i,42%*,100*,i
O=C(COC(=O)c1ccccc1NC(=O)c1ccccc1)c1ccc([N+](=O)[O-])cc1,i,i,-14*,-7,-9.6*,73%*,i,34%*,104*,i
O=C(Nc1cccc(NC(=O)c2c(F)cccc2F)n1)c1c(F)cccc1F,i,8*,-11*,-13,-11*,50%*,i,30%*,101*,i
COc1ccc(-c2noc(COc3ccc(C)c(C)c3)n2)cc1OC,i,i,i,-14,i,i,i,i,x,x
O=CNc1c(Cl)cc2c(c1Cl)Cc1cc([N+](=O)[O-])ccc1-2,x,x,x,x,i,x,x,x,x,x
CCOc1ccc(OCCSc2nnnn2C2CCCCC2)cc1,i,i,-14*,-12,-12*,68%*,i,44%*,118*,0.16*
Cc1ccc(S(=O)(=O)N/N=C/c2ccc(OS(=O)(=O)c3ccc(C)c([N+](=O)[O-])c3)cc2)cc1,i,i,i,-10,i,i,i,i,x,x
O=C(CCCSc1nnc(SCCCC(=O)c2ccc(F)cc2)s1)c1ccc(F)cc1,i,i,i,-18,-11*,i,i,i,100*,i
O=C(CCc1nc2ccccc2s1)OCc1ccccc1,i,i,i,-3,i,i,i,i,x,x
CCc1c(C)sc2nc3c(C(=O)N4CCOCC4)cc(C(=O)c4cc(F)ccc4O)cn3c(=O)c12,i,i,-13*,-6,-8.8*,i,i,24%*,96*,i
COC(=O)NC1CCC(NC(=O)OC)CC1 (centres undefined),i,i,i,-5,i,x,x,x,x,x
O=S(=O)(NC1CCCCC1N1CCN(c2cccc(Cl)c2)CC1)c1ccccc1 (centres undefined),i,i,-13*,-9,-10*,57%*,i,42%*,107*,i
CCN(CC(=O)NC1CCS(=O)(=O)C1)S(=O)(=O)c1ccccc1Cl (centres undefined),i,i,i,-3,i,x,x,x,x,x
COC(=O)[C@]1(Cc2ccccc2)N[C@H](CN(C)C(=O)c2ccc(F)cc2)[C@@H]2C(=O)N(C)C(=O)[C@@H]21,x,x,x,x,i,x,x,x,x,x
Cc1ccc(O)c(NC(=O)c2ccco2)c1,i,i,i,-4,i,x,x,x,x,x
CN1CCN(c2ccc(CNC(=O)c3ccco3)cc2)CC1,i,i,i,-11,i,x,x,x,x,x
O=c1c2cc(-c3ccccc3)sc2ncn1-n1cccc1,i,i,i,1,i,x,x,x,x,x
CCCCOc1ccc2c(C)cc(=O)oc2c1OCCCC,7*,i,-25*,-12,-9.4*,76%*,i,36%*,119*,0.14*
Cc1sc(NC(=O)c2ccco2)c(CN2CCN(c3ccccc3)CC2)c1C,i,i,-9.9*,-15,i,35%*,i,35%*,113*,i
Cc1ccc(CNC(=O)CSc2nc3ccsc3c(=O)n2NC(=O)c2ccccc2)cc1,i,i,i,-13,i,x,x,x,x,x
Cc1cccc(C(=O)NCC(=O)NC2CCC(C)CC2)c1 (centres undefined),i,i,i,-14,i,x,x,x,x,x
COC(=O)c1ccsc1NC(=O)CN1CCN(c2ccc(F)cc2)CC1,i,i,-11*,-8,i,i,i,28%*,105*,i
CCN1CC2=C(OC(N)=C(C#N)C2c2ccccc2)/C(=C\c2ccccc2)C1 (centres undefined),i,i,-8.8*,-21,-8.9*,29%*,i,26%*,105*,i
SMILES,KCNQ1 inh,KCNQ1 pot,KCNK9 inh,hERG rescue,KCNK3 block,KCNK9 inh conf,Kir21 sel,KCNK9 uninduced,KCNK3 confirm,KCNK3 uninduced
CCOc1ccccc1C(=O)NC1CCN(Cc2ccccc2)CC1,i,i,i,-2,i,x,x,x,x,x
Cc1ccc(C)c(N2CCN(CC3CC=CCC3)CC2)c1 (centres undefined),i,i,i,4,i,i,i,i,x,x
Cc1ccc(CN2CCCN(Cc3cc(C)ccc3C)S2(=O)=O)cc1,i,i,-16*,-8,-9.8*,62%*,i,37%*,0,i
O=C(c1sc2ccccc2c1Cl)N1CCN(CCc2ccccn2)CC1,i,i,i,-10,i,x,x,x,x,x
c1ccc(N2CCN(c3ncnc4scc(-c5cccs5)c34)CC2)cc1,i,i,-13*,-10,-8.9*,42%*,i,36%*,148*,0.11*
COc1ccccc1C(=O)NCCC(=O)NCC1COc2ccccc2O1 (centres undefined),x,x,x,x,i,x,x,x,x,x
CC(=O)N1CCN(C(=O)COC(=O)CNC(=O)c2ccc(C)cc2)CC1,x,x,x,x,i,x,x,x,x,x
Fc1ccccc1C1CCN(Cc2nc(COc3ccccc3)no2)C1 (centres undefined),i,i,i,-16,i,i,i,i,x,x
COc1ccccc1Cn1c(-c2ccccc2OC)nc2ccccc21,i,i,-11*,-14,-9.1*,26%*,i,48%*,109*,i
CC(C)N(Cc1nc(-c2ccc(Cl)cc2)no1)C(=O)C(c1ccccc1)c1ccccc1,i,i,-10*,-12,-9.9*,55%*,i,40%*,129*,0.13*
O=S1(=O)C=C(Oc2ccc3ccccc3c2)c2ccccc21,i,i,-9.6*,-16,-9.7*,40%*,i,42%*,107*,i
CC1CCN(C(=O)N2c3ccccc3Sc3ccccc32)CC1,11*,i,-9.3*,-18,-11*,58%*,i,46%*,113*,0.13*
CCCn1nc(C(=O)NNC(=O)CSC(C)C(=O)Nc2cc(C)on2)c2ccccc2c1=O (centres undefined),i,i,i,-10,i,x,x,x,x,x
